In ChEMBL document CHEMBL1150367, “High specific activity tritium-labeled N-(2-methoxybenzyl)-2,5-dimethoxy-4-iodophenethylamine (INBMeO): a high-affinity 5-HT2A receptor-selective agonist radioligand” (Bioorg Med Chem, 2008) one finds Ki, Bmax and Kd data, which are given here for four compounds.

In assay [1] the target is T1, 5-hydroxytryptamine receptor 2A (Homo sapiens, UniProt P28223). Kind of assay: Displacement of [3H]ketanserin from human 5HT2A receptor expressed in human HEK293 cells. The assay is classed as cell-based. In general terms: Loss of bound radioactivity is the signal in a displacement assay; it reports binding, not function.
T1 sequence (P28223 whole entry): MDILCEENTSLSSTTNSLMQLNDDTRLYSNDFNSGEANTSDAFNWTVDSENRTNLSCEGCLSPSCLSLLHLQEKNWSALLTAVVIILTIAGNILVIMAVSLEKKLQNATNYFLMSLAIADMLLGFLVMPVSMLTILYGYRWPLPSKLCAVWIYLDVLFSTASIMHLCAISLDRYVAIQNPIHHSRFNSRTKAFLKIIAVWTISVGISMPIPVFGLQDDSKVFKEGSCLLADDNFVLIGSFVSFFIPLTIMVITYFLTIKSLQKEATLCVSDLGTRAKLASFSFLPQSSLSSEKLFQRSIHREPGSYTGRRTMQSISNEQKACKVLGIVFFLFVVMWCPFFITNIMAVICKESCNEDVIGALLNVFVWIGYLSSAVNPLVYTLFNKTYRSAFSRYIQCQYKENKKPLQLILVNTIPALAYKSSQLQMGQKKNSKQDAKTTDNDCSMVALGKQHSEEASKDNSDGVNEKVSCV
Assay [2] concerns the target T1, 5-hydroxytryptamine receptor 2A. Kind of assay: Displacement of [3H]INBMeO from human 5HT2A receptor expressed in human A549 cells. The assay is classed as cell-based.
For assay [3] the target is unchanged. Kind of assay: Displacement of [3H]INBMeO from human 5HT2A receptor expressed in human HEK293 cells. The assay is classed as cell-based.
Assay [4] shares this target. Kind of assay: Displacement of [3H]ketanserin from human 5HT2A receptor expressed in human A549 cells. The assay is classed as cell-based.
The target is the same in assay [5]. Put plainly: Binding affinity to human 5HT2A receptor expressed in human A549 cells. The class given is cell-based. Particulars: for Bmax: tested as the 3H-labelled form. An outline of the steps: (§1)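 Incubated 60 min at 25 °C in 50 mM Tris, 4 mM MgCl2, pH 7.4, with 1% BSA. Nonspecific defined by 10 μM cinanserin; filtration and scintillation counting.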
For assay [6] the target is unchanged. Kind of assay: Binding affinity to human 5HT2A receptor expressed in human HEK293 cells. The assay is classed as cell-based. Particulars: for Bmax: tested as the 3H-labelled form. In short, it runs like this:
as §1

In assay [7] the target is Muscarinic acetylcholine receptor M3 (Homo sapiens, UniProt P20309). Kind of assay: Binding affinity to muscarinic M3 receptor.
Sequence of Muscarinic acetylcholine receptor M3 (P20309 whole entry): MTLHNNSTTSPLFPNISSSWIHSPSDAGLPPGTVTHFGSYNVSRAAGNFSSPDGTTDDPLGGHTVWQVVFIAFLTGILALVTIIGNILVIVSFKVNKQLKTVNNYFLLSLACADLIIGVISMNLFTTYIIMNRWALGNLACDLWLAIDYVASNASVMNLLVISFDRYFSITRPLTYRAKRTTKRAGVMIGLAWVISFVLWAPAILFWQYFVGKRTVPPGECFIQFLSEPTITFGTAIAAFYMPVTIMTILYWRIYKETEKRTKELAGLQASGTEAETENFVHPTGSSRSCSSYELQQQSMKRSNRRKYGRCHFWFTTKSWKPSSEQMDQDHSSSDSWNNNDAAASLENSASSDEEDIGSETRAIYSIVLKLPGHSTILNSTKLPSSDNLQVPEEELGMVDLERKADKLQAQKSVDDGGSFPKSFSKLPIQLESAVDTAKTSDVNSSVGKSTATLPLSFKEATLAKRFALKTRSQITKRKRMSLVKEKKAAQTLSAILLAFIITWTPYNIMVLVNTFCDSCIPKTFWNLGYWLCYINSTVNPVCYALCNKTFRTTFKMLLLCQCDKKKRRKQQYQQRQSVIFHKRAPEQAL
The target in assay [8] is 5-hydroxytryptamine receptor 2C (Homo sapiens, UniProt P28335). Put plainly: Binding affinity to 5HT2C receptor.
The target in assay [9] is Delta-type opioid receptor (Homo sapiens, UniProt P41143). Kind of assay: Binding affinity to delta opioid receptor.
Sequence of Delta-type opioid receptor (P41143 whole entry): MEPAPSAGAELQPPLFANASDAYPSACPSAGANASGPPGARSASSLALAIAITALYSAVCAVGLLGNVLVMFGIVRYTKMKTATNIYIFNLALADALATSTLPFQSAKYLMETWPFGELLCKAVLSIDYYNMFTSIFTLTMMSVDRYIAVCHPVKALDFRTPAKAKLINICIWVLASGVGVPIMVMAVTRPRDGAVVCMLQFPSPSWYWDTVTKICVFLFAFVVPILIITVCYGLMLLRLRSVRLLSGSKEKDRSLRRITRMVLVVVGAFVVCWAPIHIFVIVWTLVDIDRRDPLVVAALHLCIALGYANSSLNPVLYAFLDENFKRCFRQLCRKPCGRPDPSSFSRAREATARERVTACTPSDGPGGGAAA
Assay [10] addresses 5-hydroxytryptamine receptor 5A (Homo sapiens, UniProt P47898). Put plainly: Binding affinity to 5HT5A receptor.
In assay [11] the target is Sodium-dependent serotonin transporter (Homo sapiens, UniProt P31645). Kind of assay: Binding affinity to serotonin uptake transporter.
Sequence of Sodium-dependent serotonin transporter (P31645 whole entry): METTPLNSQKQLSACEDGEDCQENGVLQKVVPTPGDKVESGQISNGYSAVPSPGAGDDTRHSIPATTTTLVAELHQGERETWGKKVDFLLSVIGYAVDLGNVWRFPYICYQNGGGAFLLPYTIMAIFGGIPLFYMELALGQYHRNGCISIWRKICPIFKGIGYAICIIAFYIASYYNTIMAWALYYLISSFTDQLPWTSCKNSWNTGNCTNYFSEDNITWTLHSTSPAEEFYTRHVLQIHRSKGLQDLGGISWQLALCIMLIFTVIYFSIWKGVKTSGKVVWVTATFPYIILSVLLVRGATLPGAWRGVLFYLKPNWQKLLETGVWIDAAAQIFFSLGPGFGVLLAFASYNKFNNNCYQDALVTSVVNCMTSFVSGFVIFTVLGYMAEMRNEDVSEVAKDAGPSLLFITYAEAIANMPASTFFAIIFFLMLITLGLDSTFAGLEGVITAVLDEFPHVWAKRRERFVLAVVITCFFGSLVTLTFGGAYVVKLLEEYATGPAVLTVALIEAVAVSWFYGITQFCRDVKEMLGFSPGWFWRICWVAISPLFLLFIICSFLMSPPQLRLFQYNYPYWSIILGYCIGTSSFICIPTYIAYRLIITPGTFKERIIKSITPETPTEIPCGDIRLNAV
The target in another assay is Histamine H3 receptor (Homo sapiens, UniProt Q9Y5N1). Put plainly: Binding affinity to histamine H3 receptor.
Assay [12] has as its target Sodium-dependent dopamine transporter (Homo sapiens, UniProt Q01959). Put plainly: Binding affinity to dopamine uptake transporter.
Assay [13] concerns the target Muscarinic acetylcholine receptor M4 (Homo sapiens, UniProt P08173). Put plainly: Binding affinity to muscarinic M4 receptor.
Another assay has as its target D(2) dopamine receptor (Homo sapiens, UniProt P14416). Put plainly: Binding affinity to dopamine D2 receptor.
Assay [14] addresses 5-hydroxytryptamine receptor 1A (Homo sapiens, UniProt P08908). Put plainly: Binding affinity to 5HT1A receptor.
The target of the next assay is Histamine H1 receptor (Homo sapiens, UniProt P35367). Put plainly: Binding affinity to histamine H1 receptor.
Assay [15] has as its target Muscarinic acetylcholine receptor M1 (Homo sapiens, UniProt P11229). Put plainly: Binding affinity to muscarinic M1 receptor.
The next assay has as its target D(1B) dopamine receptor (Homo sapiens, UniProt P21918). Put plainly: Binding affinity to dopamine D5 receptor.
Assay [16] concerns the target 5-hydroxytryptamine receptor 6 (Homo sapiens, UniProt P50406). Put plainly: Binding affinity to 5HT6 receptor.
Assay [17] has as its target 5-hydroxytryptamine receptor 1B (Homo sapiens, UniProt P28222). Put plainly: Binding affinity to 5HT1B receptor.
In assay [18] the target is 5-hydroxytryptamine receptor 1E (Homo sapiens, UniProt P28566). Put plainly: Binding affinity to 5HT1E receptor.
Assay [19] has as its target Alpha-1A adrenergic receptor (Homo sapiens, UniProt P35348). Put plainly: Binding affinity to alpha 1A adrenergic receptor.
The target in assay [20] is Muscarinic acetylcholine receptor M2 (Homo sapiens, UniProt P08172). Kind of assay: Binding affinity to muscarinic M2 receptor.
Assay [21] deals with 5-hydroxytryptamine receptor 2B (Homo sapiens, UniProt P41595). Put plainly: Binding affinity to 5HT2B receptor.
In assay [22] the target is 5-hydroxytryptamine receptor 7 (Homo sapiens, UniProt P34969). Kind of assay: Binding affinity to 5HT7 receptor.
Sequence of 5-hydroxytryptamine receptor 7 (P34969 whole entry): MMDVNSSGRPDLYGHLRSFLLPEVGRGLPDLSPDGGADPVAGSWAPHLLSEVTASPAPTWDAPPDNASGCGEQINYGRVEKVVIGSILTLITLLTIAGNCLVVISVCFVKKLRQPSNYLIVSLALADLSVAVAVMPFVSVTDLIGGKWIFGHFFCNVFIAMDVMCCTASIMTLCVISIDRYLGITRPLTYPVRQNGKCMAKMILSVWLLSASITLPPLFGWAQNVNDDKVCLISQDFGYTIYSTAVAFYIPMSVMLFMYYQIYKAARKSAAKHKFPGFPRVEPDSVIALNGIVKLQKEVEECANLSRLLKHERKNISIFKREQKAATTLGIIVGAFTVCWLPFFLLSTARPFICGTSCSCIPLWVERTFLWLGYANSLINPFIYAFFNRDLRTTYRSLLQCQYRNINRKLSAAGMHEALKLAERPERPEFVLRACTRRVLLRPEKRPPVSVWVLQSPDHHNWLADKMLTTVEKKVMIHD
Assay [23] has as its target Muscarinic acetylcholine receptor M5 (Homo sapiens, UniProt P08912). Put plainly: Binding affinity to muscarinic M5 receptor.
The target of another assay is Histamine H2 receptor (Homo sapiens, UniProt P25021). Kind of assay: Binding affinity to histamine H2 receptor.
Sequence of Histamine H2 receptor (P25021 whole entry): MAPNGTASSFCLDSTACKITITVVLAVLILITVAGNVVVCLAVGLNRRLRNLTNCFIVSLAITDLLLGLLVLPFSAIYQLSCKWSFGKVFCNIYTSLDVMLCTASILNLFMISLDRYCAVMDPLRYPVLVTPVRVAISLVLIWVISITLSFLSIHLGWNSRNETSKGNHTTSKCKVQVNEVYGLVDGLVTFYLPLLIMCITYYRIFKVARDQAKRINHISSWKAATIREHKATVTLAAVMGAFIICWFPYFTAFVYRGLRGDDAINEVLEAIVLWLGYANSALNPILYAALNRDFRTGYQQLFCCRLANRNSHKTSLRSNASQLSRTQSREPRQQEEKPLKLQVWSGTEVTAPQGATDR
The next assay addresses Mu-type opioid receptor (Homo sapiens, UniProt P35372). Kind of assay: Binding affinity to mu opioid receptor.
Assay [24] deals with Kappa-type opioid receptor (Homo sapiens, UniProt P41145). Kind of assay: Binding affinity to kappa opioid receptor.
The next assay deals with D(1A) dopamine receptor (Homo sapiens, UniProt P21728). Kind of assay: Binding affinity to dopamine D1 receptor.
The target in assay [25] is 5-hydroxytryptamine receptor 1D (Homo sapiens, UniProt P28221). Kind of assay: Binding affinity to 5HT1D receptor.
Sequence of 5-hydroxytryptamine receptor 1D (P28221 whole entry): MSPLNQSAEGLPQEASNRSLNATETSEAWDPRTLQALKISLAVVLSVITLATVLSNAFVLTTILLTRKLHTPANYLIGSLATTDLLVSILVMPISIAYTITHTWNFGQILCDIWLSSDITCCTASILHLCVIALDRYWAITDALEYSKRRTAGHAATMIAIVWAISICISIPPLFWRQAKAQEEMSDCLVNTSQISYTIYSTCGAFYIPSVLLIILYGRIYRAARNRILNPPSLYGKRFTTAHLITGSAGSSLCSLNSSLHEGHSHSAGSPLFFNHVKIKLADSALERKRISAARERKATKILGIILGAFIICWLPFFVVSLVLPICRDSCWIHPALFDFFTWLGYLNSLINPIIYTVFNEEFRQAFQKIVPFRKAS
The target in assay [26] is 5-hydroxytryptamine receptor 3A (Homo sapiens, UniProt P46098). Put plainly: Binding affinity to 5HT3 receptor.
The next assay addresses D(3) dopamine receptor (Homo sapiens, UniProt P35462). Put plainly: Binding affinity to dopamine D3 receptor.

Sequence of Mu-type opioid receptor (P35372 whole entry): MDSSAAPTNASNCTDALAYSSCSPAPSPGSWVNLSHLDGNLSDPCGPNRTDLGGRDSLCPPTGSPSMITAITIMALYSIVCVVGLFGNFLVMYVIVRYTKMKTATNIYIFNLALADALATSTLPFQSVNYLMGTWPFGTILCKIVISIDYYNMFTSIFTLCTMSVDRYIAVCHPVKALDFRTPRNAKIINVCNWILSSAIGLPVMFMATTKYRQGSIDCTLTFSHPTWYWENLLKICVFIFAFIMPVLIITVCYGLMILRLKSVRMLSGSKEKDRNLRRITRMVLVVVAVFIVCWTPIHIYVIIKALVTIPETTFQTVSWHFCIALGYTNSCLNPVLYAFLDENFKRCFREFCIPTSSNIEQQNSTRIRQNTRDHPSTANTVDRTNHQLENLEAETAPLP
Sequence of 5-hydroxytryptamine receptor 1A (P08908 whole entry): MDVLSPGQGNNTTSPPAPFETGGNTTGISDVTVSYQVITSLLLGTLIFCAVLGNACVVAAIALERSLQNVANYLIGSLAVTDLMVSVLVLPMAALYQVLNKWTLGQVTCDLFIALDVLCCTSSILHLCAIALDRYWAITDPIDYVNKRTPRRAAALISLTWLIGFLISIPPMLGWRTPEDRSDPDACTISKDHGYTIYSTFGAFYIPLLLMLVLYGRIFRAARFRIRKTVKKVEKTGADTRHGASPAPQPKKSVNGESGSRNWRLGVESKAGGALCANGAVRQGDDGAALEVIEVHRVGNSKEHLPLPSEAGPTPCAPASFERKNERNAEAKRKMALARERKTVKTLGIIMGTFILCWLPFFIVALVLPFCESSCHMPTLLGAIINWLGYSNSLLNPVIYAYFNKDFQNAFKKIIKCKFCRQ
Sequence of Muscarinic acetylcholine receptor M4 (P08173 whole entry): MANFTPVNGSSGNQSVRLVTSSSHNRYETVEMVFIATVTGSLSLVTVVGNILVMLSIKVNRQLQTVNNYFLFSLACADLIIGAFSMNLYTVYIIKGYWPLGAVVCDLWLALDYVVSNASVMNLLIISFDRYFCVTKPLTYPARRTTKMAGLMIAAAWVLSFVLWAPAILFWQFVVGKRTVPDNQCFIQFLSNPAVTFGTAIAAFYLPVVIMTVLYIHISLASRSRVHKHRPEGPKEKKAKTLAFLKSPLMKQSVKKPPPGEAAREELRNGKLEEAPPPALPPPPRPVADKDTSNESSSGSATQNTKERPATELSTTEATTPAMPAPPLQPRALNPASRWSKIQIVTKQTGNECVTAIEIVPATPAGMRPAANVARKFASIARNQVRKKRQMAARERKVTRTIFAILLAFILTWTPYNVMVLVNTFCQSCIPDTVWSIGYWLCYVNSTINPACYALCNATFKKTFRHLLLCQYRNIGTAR
Sequence of 5-hydroxytryptamine receptor 5A (P47898 whole entry): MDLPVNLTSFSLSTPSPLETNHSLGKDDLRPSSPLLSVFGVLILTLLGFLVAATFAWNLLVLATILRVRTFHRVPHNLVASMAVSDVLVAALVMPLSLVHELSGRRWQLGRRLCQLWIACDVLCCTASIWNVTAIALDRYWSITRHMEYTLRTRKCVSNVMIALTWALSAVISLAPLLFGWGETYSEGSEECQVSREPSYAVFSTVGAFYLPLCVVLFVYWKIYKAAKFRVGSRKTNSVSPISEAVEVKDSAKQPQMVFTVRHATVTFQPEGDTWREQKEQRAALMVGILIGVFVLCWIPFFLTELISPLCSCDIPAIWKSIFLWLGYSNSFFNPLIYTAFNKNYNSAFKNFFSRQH

Consider `CN(C)CCCSc1ccccc1NC(=O)/C=C/c1ccccc1` [CINANSERIN], for which the Ki (in general, the equilibrium dissociation constant of an inhibitor or competing ligand from its target) in [1] stood at 13 nM; in assay [2] it was 24 nM; in assay [3] it was 22 nM; in [4] it was 17 nM.
Regarding `COc1cc(CCNCc2ccccc2OC)c(OC)cc1I`, the figures for the Bmax in assay [5] and in assay [6] were 480 fmol/mg and 2210 fmol/mg, respectively.
Consider `[3H]C([3H])([3H])Oc1cc(I)c(OC)cc1CCNCc1ccccc1OC([3H])([3H])[3H]`, for which the Ki is above 500 nM in [7]; 2 nM in [8]; above 500 nM in assay [9]; above 500 nM in assay [10]; above 500 nM in [11]; above 500 nM at Histamine H3 receptor. Further, the Ki in assay [12] was above 500 nM; in assay [13], above 500 nM; on D(2) dopamine receptor, above 500 nM; in assay [14], above 500 nM; at Histamine H1 receptor, 189 nM; in assay [15] it was above 500 nM. Moreover, the Ki at D(1B) dopamine receptor is above 500 nM; in assay [16], 73 nM; in assay [17], above 500 nM; in assay [18], above 500 nM; in [19], above 500 nM; in [20], above 500 nM. Moreover, the Ki in [21] was 231 nM; in assay [22], above 500 nM; in assay [23], above 500 nM; at Histamine H2 receptor, above 500 nM; on Mu-type opioid receptor it was 82 nM; in assay [24], 288 nM. The Ki (on D(1A) dopamine receptor; in [25]; in assay [26]; on D(3) dopamine receptor) was above 500 nM each time. Further, the values for the dissociation constant (Kd) in assay [5] and in [6] were 0.097 nM and 0.15 nM, respectively.
As for `O=C(c1ccc(F)cc1)C1CCN(CCn2c(=O)[nH]c3ccccc3c2=O)CC1`, the Bmax in [5] stood at 890 fmol/mg; in assay [6], 3260 fmol/mg.
